The source of these data is paper PMC4780051 (Biochemistry, 2010).

For experiment [1], the target named is Capitella teleta acetylcholine-binding protein (Capitella teleta). The experiment is described as follows: NMR titration.
For experiment [2], the target named is T1, ct-AChBP (Capitella teleta acetylcholine-binding protein) (Capitella teleta, UniProt I6L8L2).
T1 sequence (I6L8L2 1-224): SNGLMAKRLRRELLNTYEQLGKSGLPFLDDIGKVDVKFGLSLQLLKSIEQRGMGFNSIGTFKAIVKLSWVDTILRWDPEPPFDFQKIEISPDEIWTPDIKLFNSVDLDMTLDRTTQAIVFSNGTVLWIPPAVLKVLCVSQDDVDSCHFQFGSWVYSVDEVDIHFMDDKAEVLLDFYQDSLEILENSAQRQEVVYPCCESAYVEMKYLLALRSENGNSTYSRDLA
Kind of experiment: 1H NMR direct titration.

The target of experiment [3] is T1, ct-AChBP (Capitella teleta acetylcholine-binding protein). Kind of experiment: STD NMR displacement titration with acetylcholine as reporter ligand.
The target is the same in experiment [4]. Kind of experiment: STD NMR displacement titration with choline as reporter ligand. The method, boiled down: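 C-terminally V5/His-tagged ct-AChBP, stably expressed in HEK293-f cells, purified from medium by cobalt affinity then Superdex 200. 5 μM protein with 100 μM choline in 25 mM phosphate pH 7.0, 100% D2O, titrated with test compound; 16K scans; choline CH2 STD peaks tracked. KD fitted by competition equation using choline KD from shift/line-width titration; standard errors from asymptotic covariance matrix.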

The term Kd denotes the free concentration of one partner at which half of the binding sites on the other are occupied at equilibrium, for simple one-to-one binding. Read a high Kd as a looser complex. With “α-bungarotoxin (from UniProt P60615 22-95) (natural protein)”, the Kd in experiment [1] was found to be 0.11 µM. The compound `C[N+](C)(C)CCO` [Ch, choline] gave a Kd in experiment [2] of 163 ± 37 µM. In experiment [3], `CN1CCC[C@H]1c1cccnc1` [Nic, nicotine] showed a dissociation constant Kd of 0.209 ± 0.051 µM.

The compound `CC(=O)OCC[N+](C)(C)C` [ACh, acetylcholine] displayed a Kd in experiment [4] of 28.7 ± 1.7 µM.
